Data taken from ChEMBL document CHEMBL3351374, “Semisynthetic teicoplanin derivatives as new influenza virus binding inhibitors: synthesis and antiviral studies” (Bioorg Med Chem Lett, 2014).
Values after ≈ are worked out from the molar mass of the structure shown.

Tests used:
Influenza A virus [1] = assay: Antiviral activity against Influenza A virus (A/PR/8/34(H1N1)) infected in MDCK cells assessed as reduction in host cell viability after 72 hrs by MTS assay; assay type: functional, organism-based; details: A/Puerto Rico/8/1934(H1N1)
Influenza A virus [2] = assay: Antiviral activity against Influenza A virus (A/PR/8/34(H1N1)) infected in MDCK cells assessed as virus-induced cytopathic effect after 72 hrs by microscopy; assay type: functional, organism-based; details: A/Puerto Rico/8/1934(H1N1)
Influenza A virus [3] = assay: Antiviral activity against Influenza A virus A/Virginia/ATCC3/2009 infected in MDCK cells assessed as virus-induced cytopathic effect after 72 hrs by microscopy; assay type: functional, organism-based; details: A/Virginia/ATCC3/2009, MDCK
Influenza A virus [4] = assay: Antiviral activity against Influenza A virus A/Virginia/ATCC3/2009 infected in MDCK cells assessed as reduction in host cell viability after 72 hrs by MTS assay; assay type: functional, organism-based; details: A/Virginia/ATCC3/2009, MDCK
[5] = Antiviral activity against Influenza A virus (A/HK/7/1987(H3N2)) infected in MDCK cells assessed as virus-induced cytopathic effect after 72 hrs by microscopy; assay type: functional, cell-based, Influenza A virus (A/Hong Kong/7/1987(H3N2))
[6] = Antiviral activity against Influenza A virus (A/HK/7/1987(H3N2)) infected in MDCK cells assessed as reduction in host cell viability after 72 hrs by MTS assay; assay type: functional, cell-based, Influenza A virus (A/Hong Kong/7/1987(H3N2))
[7] = Cytotoxicity against MDCK cells assessed as reduction in cell viability after 72 hrs by MTS assay; assay type: cell-based, Canis lupus familiaris; details: dog
[8] = Cytotoxicity against MDCK cells assessed as change in cell morphology after 72 hrs by microscopy; assay type: cell-based, Canis lupus familiaris; details: dog
Outline: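 Uninfected MDCK cells exposed to compound. MCC is the minimal concentration causing minimal alterations in cell morphology, assessed by microscopy.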

[9] = Cytotoxicity against chicken RBC assessed as minimum concentration required for hemagglutination by microscopy; assay type: cell-based, Gallus gallus; details: erythrocyte
Outline: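 Chicken red blood cells incubated with compound without virus. The value is the minimal concentration causing hemagglutination.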

[10] = Inhbition of Influenza A virus (A/X-31(H3N2) hemagglutinin binding to 2 hrs compound pre-incubated MDCK cells assessed as reduction in viral RNA measured after 1 hr by RT-qPCR analysis; assay type: cell-based
Outline: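 Influenza virus binding to MDCK host cells measured with compound at 50, 10, 2 and 0.4 µM.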

[11] = Selectivity ratio of CC50 for MDCK cells assessed as reduction in cell viability after 72 hrs by MTS assay to EC50 for Influenza A virus A/Virginia/ATCC3/2009 infected in MDCK cells; assay type: cell-based; details: dog, read-out: Ratio CC50/EC50
[12] = Selectivity ratio of MCC for MDCK cells assessed as change in cell morphology after 72 hrs by microscopy to EC50 for Influenza A virus A/Virginia/ATCC3/2009 infected in MDCK cells; assay type: cell-based; details: dog
Influenza B virus [13] = assay: Antiviral activity against Influenza B virus (B/HK/05/1972) infected in MDCK cells assessed as virus-induced cytopathic effect after 72 hrs by microscopy; assay type: functional, cell-based; details: B/Hong Kong/05/1972, MDCK
Influenza B virus [14] = assay: Antiviral activity against Influenza B virus (B/HK/05/1972) infected in MDCK cells assessed as reduction in host cell viability after 72 hrs by MTS assay; assay type: functional, cell-based; details: B/Hong Kong/05/1972, MDCK
[15] = Retention time of the compound by HPLC method; assay type: physicochemical
Bacillus spizizenii = assay: Antibacterial activity against Bacillus subtilis ATCC 6633 by broth microdilution method; assay type: functional
Staphylococcus aureus [16] = assay: Antibacterial activity against methicillin-sensitive Staphylococcus aureus ATCC 29213 by broth microdilution method; assay type: functional
Staphylococcus aureus [17] = assay: Antibacterial activity against methicillin-resistant Staphylococcus aureus ATCC 33591 by broth microdilution method; assay type: functional
[18] = tested on: Staphylococcus epidermidis; assay: Antibacterial activity against biofilm forming Staphylococcus epidermidis ATCC 35984 by broth microdilution method; assay type: functional
Enterococcus faecalis [19] = assay: Antibacterial activity against Enterococcus faecalis ATCC 29212 by broth microdilution method; assay type: functional
[20] = tested on: Staphylococcus epidermidis; assay: Antibacterial activity against biofilm forming Staphylococcus epidermidis harboring mecA gene by broth microdilution method; assay type: functional
Enterococcus faecalis [21] = assay: Antibacterial activity against vanA gene-positive Enterococcus faecalis 15376 by broth microdilution method; assay type: functional
Enterococcus faecalis [22] = assay: Antibacterial activity against vanA gene-positive Enterococcus faecalis ATCC 51299 by broth microdilution method; assay type: functional
Influenza A virus [23] = assay: Antiviral activity against Influenza A virus infected in chicken RBC assessed as minimum concentration required for inhibition of 4 hemagglutinating units of virus-induced hemagglutination after 1 hr by microscopy; assay type: functional
Outline: (§1)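 Chicken red blood cells incubated with virus at 1, 2 or 4 HA-U plus compound. The value is the minimal concentration causing inhibition of hemagglutination.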

Influenza A virus [24] = assay: Antiviral activity against Influenza A virus infected in chicken RBC assessed as minimum concentration required for inhibition of 2 hemagglutinating units of virus-induced hemagglutination after 1 hr by microscopy; assay type: functional; outline: as §1
Influenza A virus [25] = assay: Antiviral activity against Influenza A virus infected in chicken RBC assessed as minimum concentration required for inhibition of 1 hemagglutinating unit of virus-induced hemagglutination after 1 hr by microscopy; assay type: functional; outline: as §1

Compound	EC50 (Influenza A virus [1]) [µM]	EC50 (Influenza A virus [2]) [µM]	EC50 (Influenza A virus [3]) [µM]	EC50 (Influenza A virus [4]) [µM]	EC50 [5] [µM]	EC50 [6] [µM]	CC50 at 72 h [7] [µM]	MCC at 72 h [8] [µM]	EC50 (Influenza B virus [13]) [µM]	EC50 (Influenza B virus [14]) [µM]	Retention_time [15] [min]	MIC (Bacillus spizizenii) [µg/mL]	MIC (Staphylococcus aureus [16]) [µg/mL]	MIC (Staphylococcus aureus [17]) [µg/mL]	MIC [18] [µg/mL]	MIC (Enterococcus faecalis [19]) [µg/mL]	MIC [20] [µg/mL]	MIC (Enterococcus faecalis [21]) [µg/mL]	MIC (Enterococcus faecalis [22]) [µg/mL]	other results
CCCCCCCCO[C@@H]1[C@@H](OCCCCCCCC)[C@@H](OC)O[C@H](COCCOCCOCCOCCOCc2cn([C@H]3C(=O)N[C@@H]4Cc5ccc(c(Cl)c5)Oc5cc6cc(c5O)Oc5ccc(cc5Cl)[C@@H](O[C@@H]5O[C@H](CO)[C@@H](O)[C@H](O)[C@H]5NC(C)=O)[C@@H]5NC(=O)[C@H](NC(=O)[C@@H]6NC(=O)[C@@H](NC4=O)c4cc(O)cc(c4)Oc4cc3ccc4O)c3ccc(O)c(c3)-c3c(O)cc(O)cc3[C@@H](C(=O)O)NC5=O)nn2)[C@H]1OCc1ccc(OC)cc1 [listing 1 of 2 here]	1.2	0.8	1.4	< 0.8	1.8	1.2	11	20	> 100	1.5	8.16	–	–	–	–	–	–	–	–	Activity [9]: 50 µM; IC50 [10]: 4.7 µM; selectivity ratio at 72 h [11]: 4; selectivity ratio at 72 h [12]: 4
CCCCCCCCO[C@@H]1[C@@H](OCCCCCCCC)[C@@H](OC)O[C@H](COCCOCCOCCOCCOCc2cn([C@H]3C(=O)N[C@@H]4Cc5ccc(c(Cl)c5)Oc5cc6cc(c5O)Oc5ccc(cc5Cl)[C@@H](O[C@@H]5O[C@H](CO)[C@@H](O)[C@H](O)[C@H]5NC(C)=O)[C@@H]5NC(=O)[C@H](NC(=O)[C@@H]6NC(=O)[C@@H](NC4=O)c4cc(O)cc(c4)Oc4cc3ccc4O)c3ccc(O)c(c3)-c3c(O)cc(O)cc3[C@@H](C(=O)O)NC5=O)nn2)[C@H]1OCc1ccc(OC)cc1 [listing 2 of 2 here]	–	–	–	–	–	–	–	–	–	–	–	256 (≈ 117 µM)	128 (≈ 58.7 µM)	64 (≈ 29.3 µM)	16 (≈ 7.34 µM)	32 (≈ 14.7 µM)	256 (≈ 117 µM)	128 (≈ 58.7 µM)	256 (≈ 117 µM)	Activity (Influenza A virus [23]): 12 µM; Activity (Influenza A virus [24]): 6.3 µM; Activity (Influenza A virus [25]): 0.78 µM
C.CCCCCCCCO[C@H]1[C@@H](OC)O[C@H](COCCOCCOCCOCCOCc2cn([C@H]3C(=O)N[C@@H]4Cc5ccc(c(Cl)c5)Oc5cc6cc(c5O)Oc5ccc(cc5Cl)[C@@H](O[C@@H]5O[C@H](CO)[C@@H](O)[C@H](O)[C@H]5NC(C)=O)[C@@H]5NC(=O)[C@H](NC(=O)[C@@H]6NC(=O)[C@@H](NC4=O)c4cc(O)cc(c4)Oc4cc3ccc4O)c3ccc(O)c(c3)-c3c(O)cc(O)cc3[C@@H](C(=O)O)NC5=O)nn2)[C@@H](O)[C@@H]1OCCCCCCCC [listing 1 of 2 here]	> 100	> 100	1.8	1.3	2.3	2.2	12	≥ 4	> 100	> 100	8.17	–	–	–	–	–	–	–	–	Activity [9]: 50 µM; IC50 [10]: 7 µM; selectivity ratio at 72 h [11]: 4; selectivity ratio at 72 h [12]: 4
C.CCCCCCCCO[C@H]1[C@@H](OC)O[C@H](COCCOCCOCCOCCOCc2cn([C@H]3C(=O)N[C@@H]4Cc5ccc(c(Cl)c5)Oc5cc6cc(c5O)Oc5ccc(cc5Cl)[C@@H](O[C@@H]5O[C@H](CO)[C@@H](O)[C@H](O)[C@H]5NC(C)=O)[C@@H]5NC(=O)[C@H](NC(=O)[C@@H]6NC(=O)[C@@H](NC4=O)c4cc(O)cc(c4)Oc4cc3ccc4O)c3ccc(O)c(c3)-c3c(O)cc(O)cc3[C@@H](C(=O)O)NC5=O)nn2)[C@@H](O)[C@@H]1OCCCCCCCC [listing 2 of 2 here]	–	–	–	–	–	–	–	–	–	–	–	4	16	8	8	2	256	8	4	Activity (Influenza A virus [23]): 3.1 µM; Activity (Influenza A virus [24]): 0.78 µM; Activity (Influenza A virus [25]): 0.39 µM
COc1ccc(CO[C@H]2[C@H](OC)[C@@H](OC)[C@@H](OC)O[C@@H]2COCCOCCOCCOCCOCc2cn([C@H]3C(=O)N[C@@H]4Cc5ccc(c(Cl)c5)Oc5cc6cc(c5O)Oc5ccc(cc5Cl)[C@@H](O[C@@H]5O[C@H](CO)[C@@H](O)[C@H](O)[C@H]5NC(C)=O)[C@@H]5NC(=O)[C@H](NC(=O)[C@@H]6NC(=O)[C@@H](NC4=O)c4cc(O)cc(c4)Oc4cc3ccc4O)c3ccc(O)c(c3)-c3c(O)cc(O)cc3[C@@H](C(=O)O)NC5=O)nn2)cc1 [listing 1 of 2 here]	> 100	> 100	> 100	> 100	> 100	> 100	47	≥ 20	> 100	> 100	5.73	–	–	–	–	–	–	–	–	–
COc1ccc(CO[C@H]2[C@H](OC)[C@@H](OC)[C@@H](OC)O[C@@H]2COCCOCCOCCOCCOCc2cn([C@H]3C(=O)N[C@@H]4Cc5ccc(c(Cl)c5)Oc5cc6cc(c5O)Oc5ccc(cc5Cl)[C@@H](O[C@@H]5O[C@H](CO)[C@@H](O)[C@H](O)[C@H]5NC(C)=O)[C@@H]5NC(=O)[C@H](NC(=O)[C@@H]6NC(=O)[C@@H](NC4=O)c4cc(O)cc(c4)Oc4cc3ccc4O)c3ccc(O)c(c3)-c3c(O)cc(O)cc3[C@@H](C(=O)O)NC5=O)nn2)cc1 [listing 2 of 2 here]	–	–	–	–	–	–	–	–	–	–	–	16 (≈ 8.06 µM)	16 (≈ 8.06 µM)	32 (≈ 16.1 µM)	16 (≈ 8.06 µM)	32 (≈ 16.1 µM)	32 (≈ 16.1 µM)	32 (≈ 16.1 µM)	32 (≈ 16.1 µM)	–
NC12CC3CC(CC(C3)C1)C2 [AMANTADINE]	111	–	> 500	> 500	0.45	0.5	> 500	> 500	> 500	> 500	–	–	–	–	–	–	–	–	–	–
NC(=O)c1ncn([C@@H]2O[C@H](CO)[C@@H](O)[C@H]2O)n1 [RIBAVIRIN]	21	–	–	–	6.8	7.3	> 100	≥ 20	–	8.2	–	–	–	–	–	–	–	–	–	–
CC(N)C12CC3CC(CC(C3)C1)C2 (stereo unspecified) [RIMANTADINE]	5.3	4.6	> 500	> 500	0.051	0.046	> 500	≥ 500	> 500	> 500	–	–	–	–	–	–	–	–	–	–
CC(=O)N[C@H]1[C@H]([C@H](O)[C@H](O)CO)OC(C(=O)O)=C[C@@H]1NC(=N)N [ZANAMIVIR]	0.5	0.47	45	20	8.9	9	> 100	> 100	12	9.4	–	–	–	–	–	–	–	–	–	–
